Screening results as filed in PubChem.
Sampled rows, rich in hits. Any-hit rate of the full collection: about 5.5%.
Cl transport mod: modulators of human KCC2 chloride dependent transport; Q9H2X9; KCC2 cells, thallium flux FluoZin-2 fluorescence; B-score of Tl+ flux slope (higher = more flux/activation; lower = inhibition) at 10 µM; 190,000 compounds, 2.2% hits; AID 1456;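 active = thallium flux slope and its plate-corrected score both differing from the plate sample mean at a set confidence after two filtering rounds, in either direction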;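 also: slope of fluorescence scaled to starting intensity during 10 to 20 s after thallium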
Target sequence (Q9H2X9 whole entry, looked up): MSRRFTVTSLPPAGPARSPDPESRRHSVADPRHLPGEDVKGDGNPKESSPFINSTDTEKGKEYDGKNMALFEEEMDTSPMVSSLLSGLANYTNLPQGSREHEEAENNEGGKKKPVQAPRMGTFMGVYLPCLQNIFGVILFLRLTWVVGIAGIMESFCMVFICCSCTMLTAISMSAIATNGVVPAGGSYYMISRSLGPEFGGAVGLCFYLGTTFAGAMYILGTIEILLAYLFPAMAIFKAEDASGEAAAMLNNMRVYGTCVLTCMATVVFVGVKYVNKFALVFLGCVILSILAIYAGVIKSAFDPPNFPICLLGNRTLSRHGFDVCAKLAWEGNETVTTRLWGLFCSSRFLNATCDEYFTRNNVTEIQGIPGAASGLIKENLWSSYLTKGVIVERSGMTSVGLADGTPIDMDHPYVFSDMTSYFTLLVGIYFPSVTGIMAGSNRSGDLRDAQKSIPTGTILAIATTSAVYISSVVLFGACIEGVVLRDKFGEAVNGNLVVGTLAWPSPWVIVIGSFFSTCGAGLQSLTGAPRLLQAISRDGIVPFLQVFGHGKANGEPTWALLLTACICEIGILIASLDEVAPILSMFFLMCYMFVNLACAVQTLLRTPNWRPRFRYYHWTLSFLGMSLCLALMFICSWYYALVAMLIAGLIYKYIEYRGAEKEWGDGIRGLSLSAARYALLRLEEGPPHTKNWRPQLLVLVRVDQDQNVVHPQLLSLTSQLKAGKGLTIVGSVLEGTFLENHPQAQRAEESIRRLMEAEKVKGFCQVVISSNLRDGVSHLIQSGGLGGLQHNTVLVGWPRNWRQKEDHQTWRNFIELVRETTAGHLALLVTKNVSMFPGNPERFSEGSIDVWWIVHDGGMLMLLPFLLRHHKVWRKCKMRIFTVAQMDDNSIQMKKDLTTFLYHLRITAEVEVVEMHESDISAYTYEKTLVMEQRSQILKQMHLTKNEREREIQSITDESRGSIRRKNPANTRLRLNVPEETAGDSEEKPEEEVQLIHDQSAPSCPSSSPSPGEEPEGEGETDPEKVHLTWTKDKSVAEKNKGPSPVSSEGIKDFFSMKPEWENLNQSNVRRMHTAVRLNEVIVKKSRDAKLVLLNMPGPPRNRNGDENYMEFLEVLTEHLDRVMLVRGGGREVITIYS
WT yeast gro inh: growth inhibition of WT yeast, mitochondrial fusion screen. mitochondrial fusion phenotypic screen, WT strain. inhibition, % at 10 µM. 190,000 compounds, 2.1% hits; in the data active = inhibition above about 58%; tested in S. cerevisiae
RAM network inh: blocks the yeast RAM network. inhibition, % at 50 µM. S. cerevisiae dse1pr::URA3 reporter, 5-FOA growth OD615, 2 d; analog-sensitive cbk1-as2 kinase mutant strain. 190,000 compounds, 1.8% hits;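 active = inhibition above a set limit, 3 SD over mean compound inhibition, cut at about 8.4% in these data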;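 also: 0% = DMSO-only wells with no growth and 100% = 10 µM 1-NA-PP1 full growth; inhibition rescues growth on 5-FOA so higher OD means more RAM inhibition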
BB579 growth dn: chemicals that inhibit yeast BB579 growth in restrictive medium (lifespan-shortening candidates); 140,000 compounds, 0.51% hits; S. cerevisiae BB579 growth, OD615, 48 h; inhibition, % at 10 µM;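 active = inhibition above a set limit, 3 SD over the mean compound inhibition, cut at about 44% in these data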
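Detection: OD615 turbidity measurement; Material: Saccharomyces cerevisiae DeaD strain BB579, replicative lifespan model yeast; Timing: 48 h exposure, 30 °C; Doses: single 10 µM dose; Medium: CSMM-D restrictive synthetic medium containing dextrose (glucose); Controls: amphotericin B at 10 µg/mL as positive control.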
Yeast life ext: extends the lifespan of yeast | S. cerevisiae growth with nicotinamide, OD615; deaD strain in restrictive glucose medium | inhibition of the nicotinamide effect, % at 10 µM | 130,000 compounds, 0.68% hits;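 active = inhibition above a set limit, placed 3 SD over the median of all compounds, cut at about 26% in these data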;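 also: 0% = nicotinamide-treated wells and 100% = cells grown without nicotinamide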
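Assay system: engineered S. cerevisiae DeaD replicative-lifespan strain, galactose-grown log-phase cells; medium: restrictive CSMM-D dextrose medium; also added: nicotinamide, 1.5 mM, co-present with compound; schedule: 48 h compound exposure at 30 °C, humidified; detection: absorbance at 615 nm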
Active calls of the source: *; . = no result shown.

SMILES | Cl transport mod | WT yeast gro inh | RAM network inh | BB579 growth dn | Yeast life ext
CO/N=C/NC(=O)NOCc1ncc(C(F)(F)F)cc1Cl | 0.526 | -20.9 | 2.1 | 3.5 | -6.0
COc1ccc(-c2csc(NC(=O)CSc3ccc(Br)cc3)n2)c(OC)c1 | 0.0449 | 5.5 | 2.2 | -43.2 | -2.3
CC(=O)Oc1ccccc1N(C(C)=O)S(=O)(=O)c1cccc([N+](=O)[O-])c1 | -2.51 | 7.2 | -0.1 | . | .
Fc1cccc2sc(Nc3nc4cc5c(cc4s3)OCCO5)nc12 | 10.6* | 21.1 | 3.1 | -51.3 | 1.2
CCOC(=O)/C(C#N)=C/c1cc2ccccc2nc1N1CCOCC1 | 0.801 | 1.3 | 1.4 | -28.1 | 0.8
Brc1cc2c(cc1Cn1c(-c3cncs3)nc3ccccc31)OCO2 | . | 26.8 | 10.2* | -44.9 | 22.9
O=C(NC(=S)Nc1ccc(N2CCCCC2)cc1)c1ccco1 | 71.8* | 10.7 | 0.0 | -10.6 | -23.1
Cn1c(C(C#N)C(=O)c2ccco2)nc2ccccc21 (configuration not stated) | 0.313 | -10.9 | 2.4 | 63.6* | -11.3
O=C(c1c(O)c2ccccc2oc1=O)C1CCCCC1 | -0.967 | 10.6 | -0.5 | -3.9 | 28.7*
COc1ccc(/C=C/C(=O)c2ccc(O)cc2)cc1COc1ccc(F)cc1 | . | 90.0* | 6.2 | -34.4 | -1.8
COC(=O)c1sc(-c2ccccc2)cc1NC(=O)c1ccc(F)cc1 | 1.5 | 3.0 | 2.8 | -28.6 | 1.1
CCCCCC1CC(=O)C=C(C)C1C(=O)OC (configuration not stated) | -0.00831 | . | . | . | .
CC(=O)/C=C(\C)Nc1ccccc1O | -0.482 | . | . | . | .
O=P(O)(CN1CCCCC1)C1CCCCC1O (configuration not stated) | . | 18.1 | . | . | .
O=C1NCCCC1C(=O)N/N=C/c1cccc(O)c1 (configuration not stated) | 0.181 | -21.8 | -0.1 | 100.4* | -1.3
COc1ccc(-c2nc(C#N)c(N3CCc4ccccc4C3)o2)cc1OC | -1.16 | 4.9 | 1.9 | -24.9 | -8.4
COc1cc(/C=C/C(=O)NCCn2c(C)cc3ccccc32)cc(OC)c1OC | -0.906 | 3.9 | 9.7* | -15.7 | -2.8
Cn1c(=O)n(CCc2ccccc2)c(=O)c2c1nc1n2CCCN1CCc1ccccc1 | 0.0358 | 67.1* | 3.8 | -39.5 | -22.3
Cc1nc(Nc2ccc(Cl)c(Cl)c2)sc1C(=O)Nc1ccccc1 | 0.401 | 92.5 | 3.9 | 78.9* | 0.2
CCOc1cccc(C(=O)NC(=S)Nc2ccc(Cl)cc2C(=O)O)c1 | -0.881 | -3.6 | 0.2 | . | .
COC(=O)c1cc(OC)c(OC)cc1NC(=O)C(C)Sc1ccc(C)cc1 (configuration not stated) | . | 13.0 | 3.1 | -41.7 | -1.3
Cc1ccc(C(C)C)c(OC(=O)/C=C/c2ccccc2)c1 | -0.0261 | 79.0* | 0.8 | -37.1 | -0.7
Cc1ccc(NC(=O)OCc2cc(-c3ccccc3)on2)cc1 | 1.02 | 15.6 | 9.9* | . | .
CCOc1ccc(C(=O)Nc2ccc(NC(=O)c3cccs3)cc2)cc1[N+](=O)[O-] | 0.31 | -10.1 | 10.3* | -21.7 | 1.2
NC(=O)C1CCCN(C(=S)Nc2cccc3ccccc23)C1 (configuration not stated) | -0.621 | 8.7 | 2.0 | -17.7 | 0.5
SMILES | Cl transport mod | WT yeast gro inh | RAM network inh | BB579 growth dn | Yeast life ext
CCCCOc1ccc(-c2cn3ccccc3n2)cc1[N+](=O)[O-] | -0.0802 | 38.2 | -0.1 | -32.9 | -7.1
CCN1CCN(c2ncnc3c2sc(=S)n3-c2ccccc2)CC1 | 0.137 | 21.8 | 1.1 | 46.3* | -9.4
COc1ccc(NC(=O)CCCN2C(=O)CCC2=O)cc1Cl | 0.635 | 7.8 | 0.1 | -27.6 | -16.1
Nc1ccccc1C(=O)NCCN1CCNC1=O | 0.405 | . | . | . | .
CCN1CCN(CCNC(=O)c2ccc(/C=C3\Sc4ccccc4N(Cc4ccccc4F)C3=O)cc2)CC1 | 0.203 | 77.2* | -1.5 | . | .
CCN1C(=O)[C@@H]2C(C(=O)c3cnccn3)=NN[C@@H]2C1=O | 0.642 | . | . | . | .
Oc1cccc2ccc[n+](CC(O)Cn3c4ccccc4c4ccccc43)c12 (configuration not stated) | -0.217 | -5.6 | 6.2 | -18.1 | -1.5
COc1ccc(C2CC(=O)c3cnc(Nc4cc(C)cc(C)c4)nc3C2)cc1 (configuration not stated) | -1.22 | 69.1* | 5.6 | -25.8 | -6.9
Cc1ccc(-c2nc3cc(NS(=O)(=O)c4ccc(C)cc4)ccc3o2)cc1 | 0.996 | 73.3* | 5.8 | -60.1 | -6.5
CC1C/C(=N\NC(=O)c2cccnc2)CC(C)(C)C1 (configuration not stated) | 0.349 | -0.5 | 1.8 | . | .
Cc1ccc(-n2c3nc(=O)[nH]c(=O)c-3cc3cc([N+](=O)[O-])ccc32)cc1C | 0.414 | 8.8 | 9.4* | -24.5 | -6.6
Clc1ccc(-c2csc3ncnc(N4CCc5ccccc5C4)c23)cc1 | -0.901 | 64.8* | 4.1 | -16.8 | 0.2
CC1CCCCC1NC(=S)NC(=O)c1sc2ccccc2c1Cl (configuration not stated) | 2.07 | 22.4 | 7.7 | . | .
COc1ccc(CCN2C(=O)C(O)=C(C(=O)c3ccco3)C2c2cccs2)cc1OC (configuration not stated) | -0.199 | -9.2 | 5.9 | -33.4 | 83.1*
CC12CCC(C(=O)N3CCCCC3)([C@H](Br)C1=O)C2(C)C (some centres not stated) | 0.626 | . | . | . | .
CCOC(=O)Cc1ccc2sc(-c3ccccc3)nc2c1 | -1.92 | 63.9* | 0.5 | -28.8 | -6.5
Cc1cccc(NC(=S)NC2CCCC2)n1 | 0.0264 | 71.7* | 0.8 | . | .
COC(=O)Cc1cc(=O)n(-c2nc3ccccc3[nH]2)[nH]1 | . | -3.5 | 2.0 | 71.5* | -5.5
O=[N+]([O-])c1cccc(NC2=NCCC2)c1 | 0.804 | 3.3 | 1.6 | . | .
COc1ccc(-c2nnc(SC(C)C(=O)NNC(=O)c3ccc(C)cc3)o2)cc1 (configuration not stated) | -0.656 | 5.7 | 0.1 | -18.2 | 1.8
CCCCNC(=O)NCc1cnn(C)c1C | -0.0827 | 8.0 | 0.3 | -10.7 | -4.6
Brc1cccc(-c2nnc3n2CCCCC3)c1 | 0.252 | -5.0 | 0.9 | -56.1 | -13.4
COC(=O)c1ccc(CSc2nc3ccccc3c(=O)n2Cc2ccco2)o1 | -1.26 | 2.4 | 9.7* | -18.2 | -4.8
COc1ccccc1-c1nnc2sc(COc3ccc(Cl)cc3Cl)nn12 | 0.989 | -17.8 | 3.4 | 4.1 | -31.7
CSc1n[nH]c(NCc2ccc(C)cc2)n1 | 0.795 | -13.4 | -0.4 | -6.5 | .
CCCCC(CC)Cn1c2nc3ccccc3nc2c2c(=N)oc(C)nc21 (configuration not stated) | -0.561 | -12.3 | 1.7 | -50.0 | 93.9*
Cn1c(SCC(=O)NC(=O)Nc2ccccc2)nnc1-c1ccncc1 | 0.646 | . | . | . | .
Cc1cc(N/N=C/c2ccc(Cl)cc2Cl)nc(NCc2ccccc2)n1 | -1.57 | 83.0* | -1.4 | 99.4* | -14.1
CCOc1cccc2cc(C(=O)N3CCc4ccccc43)c(=O)oc12 | 0.123 | -8.0 | 2.0 | -17.2 | -4.0
Cc1cccc(C)c1-n1c(C)nn(CC#N)c1=O | 1.29 | -3.4 | 1.5 | . | .
